Laboratory results published in ChEMBL document CHEMBL1153527, “Discovery of a novel series of quinolone and naphthyridine derivatives as potential topoisomerase I inhibitors by scaffold modification” (J Med Chem, 2009).
Activity calls are given as the source filed them. No cut-off for these calls is given here.

What was measured:
HT-29 [1] = experiment: Antitumor activity against human HT-29 cells xenografted in athymic BALB/c nude mouse at 75 mg/kg, ip for 10 days measured after 30 days relative to placebo control; assay type: functional; conditions: route intraperitoneal
In short: (§1)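 Female athymic BALB/c nude mice (35-40 days old, 18-22 g). HT-29 tumours first grown from 1 × 10^7 cells injected s.c. in the axillary fossa, then excised and transplanted. Treatment started at 100-300 mm3. Groups of n=6 were dosed i.p. daily in 400 μL: saline for 10 days, 5 mg/kg for 2 days, or 75/150 mg/kg for 10 days. Caliper volume was V=1/2·a·b². Values are relative to start volume, compared with placebo by Student's t test, and mice were killed on day 30.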

SK-OV-3 [2] = experiment: Reduction in topoisomerase 1 expression in human SKOV3 cells by immunocytochemistry; assay type: functional, cell-based
In short: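 HT-29 and SKOV-3 cells were grown on slides and treated with compound at several concentrations, with an untreated control. Cells were fixed and permeabilised, and endogenous peroxidase was quenched with 0.3% H2O2/methanol. After blocking with 10% goat serum, slides were stained with anti-Top I (1:100, 10 h), then biotinylated secondary and avidin-biotin-HRP, and developed with DAB.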

HT-29 [3] = experiment: Antitumor activity against human HT-29 cells xenografted in athymic BALB/c nude mouse at 150 mg/kg, ip for 10 days measured after 30 days relative to placebo control; assay type: functional; conditions: route intraperitoneal; in short: as §1
SK-OV-3 [4] = experiment: Induction of apoptosis in human SKOV3 cells assessed as apoptotic cells at 5 ug/mL after 24 hrs by annexin V/propidium iodide-based flow cytometry; assay type: functional
In short: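 SKOV-3 or HT-29 cells (1-5 × 10^6 cells/mL) were incubated with 0, 5 or 10 μg/mL compound for 24 h. They were then washed and stained with EGFP-Annexin V/PI and analysed immediately by flow cytometry. Annexin V+/PI− cells were scored as apoptotic; PI-permeant cells were scored as necrotic.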

HT-29 [5] = experiment: Cytotoxicity against human HT-29 cells assessed as inhibition of anchorage-dependent colony formation at 5 uM after 14 days; assay type: functional, cell-based
In short: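 HT-29 cells were plated at 500 per well and allowed to attach for 24 h. They were then exposed continuously to compound or DMSO for 14 days, with medium replaced every 72 h. Colonies were fixed in 1% formaldehyde/PBS and stained with 0.1% crystal violet.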

HT-29 [6] = experiment: Induction of apoptosis in human exponentially growing HT-29 cells; assay type: functional, cell-based; conditions: TDE = time-dependent effect
Mus musculus = experiment: Toxicity in athymic BALB/c nude mouse xenografted with human HT-29 cells assessed as morbidity at 150 mg/kg, ip for 10 days measured after 30 days; assay type: organism-based; set-up: dose 150 mg/kg, route intraperitoneal; conditions: in vivo, 720 h
In short: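 Nude mouse HT-29 xenograft model as above: female athymic BALB/c, 18-22 g, n=6 per group. Dosing was i.p. daily in 400 μL for 10 consecutive days at 75 or 150 mg/kg, with saline controls. Body weight and tumour volume were recorded every 4 days, and the study ended on day 30. Weights were compared with controls by Student's t test.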

HepG2 = experiment: Cytotoxicity against human HepG2 cells expressing wild type p53 after 48 hrs by SRB assay; assay type: functional, cell-based; conditions: HepG2, 48 h
In short: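 Cell lines came from CCRC, Taiwan. Cells were seeded at about 5 × 10^3 per well and left overnight. They were then given serum-free medium containing 0-10 μM compound (0.08-10 μM serial dilutions) for 48 h at 37 °C. Cells were fixed with TCA (10% final), stained with SRB (0.4% final), and the dye was dissolved in 10 mM Tris with A515 read. IC50 was taken from a fitted log concentration-response curve.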

THP-1 = experiment: Cytotoxicity against human THP1 cells expressing p53 mutant after 48 hrs by SRB assay; assay type: functional, cell-based; conditions: THP-1, 48 h

In the case of `CCn1cc(-c2nc3ccc([N+](=O)[O-])cc3o2)c(=O)c2cc(F)c(N3CCNC(C)C3)c(F)c21` (stereo not given), the Activity (HT-29 [1]) is reported as 52%, the Activity (SK-OV-3 [2]) is reported as “Dose-dependent effect” and the Activity (HT-29 [3]) is reported as 65%. The Activity (SK-OV-3 [4]) was 7.4%, the Activity (HT-29 [5]) was “Active” and the Activity (HT-29 [6]) was “tde”. The Activity (Mus musculus) was “Non-toxic”, the GI50 (HepG2) was 2800 nM and the IC50 (HepG2) was 4.5 µM. For the same molecule, the IC50 (THP-1) was 3.5 µM.
